Reference: ChEMBL document CHEMBL1128174, “Enhanced D1 affinity in a series of piperazine ring substituted 1-piperazino-3-arylindans with potential atypical antipsychotic activity” (J Med Chem, 1995)
Where “and” joins values, the source holds several entries; their conditions need not be identical. Equal values may be shown once.

Legend:
D(2) dopamine receptor = D(2) dopamine receptor (Rattus norvegicus, UniProt P61169); assay: Binding affinity against dopamine receptor D2
D(1A) dopamine receptor = D(1A) dopamine receptor (Rattus norvegicus, UniProt P18901); assay: Binding affinity for dopamine receptor D1, activity is expressed as IC50 values.
Rattus norvegicus [1] = species on record: Rattus norvegicus; assay: Cataleptogenic effect in rats; type: functional
Procedure, shortened: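 Rats scored on a vertical wire grid hourly 1–6 h after dosing; catalepsy counted when immobility lasted at least 15 s.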

Mus musculus = species on record: Mus musculus; assay: Antagonism of methyl phenidate-induced gnawing behavior in mice; type: functional
Procedure, shortened: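 Test compound given ip (or sc) 2 h before methyl phenidate (60 mg/kg); mice housed in pairs on corrugated cardboard in gnawing cages, 5–9 pairs per dose.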

[2] = target: 5-hydroxytryptamine receptor 2A (Rattus norvegicus, UniProt P14842); assay: Binding affinity for 5-hydroxytryptamine 2A receptor, activity is expressed as IC50 values.
Rattus norvegicus [3] = species on record: Rattus norvegicus; assay: In vitro inhibition of [3H]5-HT uptake in rat brain (minus pons, medulla oblongata and cerebellum) homogenates.; type: functional
Rattus norvegicus [4] = species on record: Rattus norvegicus; assay: In vitro inhibition of [3H]NE uptake in rat occipital lobe (plus temporal cortex) homogenates.; type: functional
Rattus norvegicus [5] = species on record: Rattus norvegicus; assay: In vitro inhibition of [3H]dopamine uptake in rat corpus striatum homogenates.; type: functional
[6] = Rattus norvegicus, read-out: ED50
[7] = Rattus norvegicus, Corpus striatum

Chain of D(1A) dopamine receptor (P18901 whole entry): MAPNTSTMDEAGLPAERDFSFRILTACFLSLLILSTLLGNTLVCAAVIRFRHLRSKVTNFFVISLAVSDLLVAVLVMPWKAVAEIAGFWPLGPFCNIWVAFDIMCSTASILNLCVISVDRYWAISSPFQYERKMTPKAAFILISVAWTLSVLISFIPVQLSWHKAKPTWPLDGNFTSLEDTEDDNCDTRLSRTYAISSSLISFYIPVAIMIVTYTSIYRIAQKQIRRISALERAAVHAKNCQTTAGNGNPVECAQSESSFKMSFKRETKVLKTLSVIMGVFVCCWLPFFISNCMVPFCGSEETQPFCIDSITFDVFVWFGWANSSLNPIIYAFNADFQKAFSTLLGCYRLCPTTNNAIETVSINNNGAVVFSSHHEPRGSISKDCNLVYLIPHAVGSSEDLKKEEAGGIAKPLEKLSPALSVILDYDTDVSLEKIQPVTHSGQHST
Chain of D(2) dopamine receptor (P61169 whole entry): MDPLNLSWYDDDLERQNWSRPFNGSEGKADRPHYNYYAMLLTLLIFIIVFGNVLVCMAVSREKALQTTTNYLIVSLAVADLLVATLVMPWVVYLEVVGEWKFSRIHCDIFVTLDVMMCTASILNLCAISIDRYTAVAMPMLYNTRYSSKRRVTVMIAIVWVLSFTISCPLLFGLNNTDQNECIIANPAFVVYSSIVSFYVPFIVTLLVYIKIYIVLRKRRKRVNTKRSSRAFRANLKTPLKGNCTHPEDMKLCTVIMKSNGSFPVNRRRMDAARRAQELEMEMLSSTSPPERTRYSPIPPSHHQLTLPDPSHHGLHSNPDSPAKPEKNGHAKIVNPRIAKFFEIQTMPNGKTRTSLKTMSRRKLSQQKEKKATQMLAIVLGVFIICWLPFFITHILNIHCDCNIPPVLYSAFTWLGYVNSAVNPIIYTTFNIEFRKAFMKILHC
Chain of 5-hydroxytryptamine receptor 2A (P14842 whole entry): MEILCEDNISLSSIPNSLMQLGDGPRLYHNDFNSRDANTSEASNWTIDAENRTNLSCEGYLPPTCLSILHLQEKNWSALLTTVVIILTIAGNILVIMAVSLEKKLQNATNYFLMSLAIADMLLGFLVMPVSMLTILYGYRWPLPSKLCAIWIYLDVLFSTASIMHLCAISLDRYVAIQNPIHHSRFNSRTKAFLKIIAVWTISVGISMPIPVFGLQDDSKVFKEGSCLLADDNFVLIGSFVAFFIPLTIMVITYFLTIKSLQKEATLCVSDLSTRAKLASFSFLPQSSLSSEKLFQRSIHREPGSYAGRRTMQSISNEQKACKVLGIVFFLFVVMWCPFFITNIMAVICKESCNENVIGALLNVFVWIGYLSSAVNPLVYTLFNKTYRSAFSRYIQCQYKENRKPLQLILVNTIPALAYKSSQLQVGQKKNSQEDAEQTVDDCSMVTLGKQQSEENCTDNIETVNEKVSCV

IC50 (D(2) dopamine receptor) [nM]	IC50 (D(1A) dopamine receptor) [nM]	SMILES	ED50 (Rattus norvegicus [1]; [6]) [µmol/kg]	ED50 (Mus musculus; Mus musculus, read-out: ED50) [µmol/kg]	further results
14	66	CC(C)c1ccc2c(c1)C(N1CCN(CCO)CC1)CC2c1ccc(F)cc1 (stereo not given)	–	–	–
2800	730	OCCN1CCN(C2CC(c3ccccc3)c3ccccc32)CC1 (stereo not given)	–	–	–
–	–	CN1CCN(C2CC(c3ccc(F)cc3)c3cccc(Cl)c32)CC1(C)C (stereo not given)	> 41	> 41	–
–	–	CC1(C)CN(C2CC(c3ccc(F)cc3)c3ccc(Cl)cc32)CCN1CCO (stereo not given)	3.7	0.34	–
–	–	CN1CCN(C2CC(c3ccccc3F)c3ccc(Cl)cc32)CC1(C)C (stereo not given)	> 33	34	–
13	38	Cc1ccc2c(c1)C(N1CCN(C)CC1)CC2c1ccc(F)cc1 (stereo not given)	–	–	–
61	16	CN1CCN(C2CC(c3ccccc3)c3ccc(Cl)cc32)CC1 (stereo not given)	–	–	–
82	16	OCCN1CCN(C2CC(c3ccc(F)cc3)c3ccc(F)cc32)CC1 (stereo not given)	–	–	–
–	–	CC1(C)CN(C2CC(c3ccc(F)cc3)c3ccc(C(F)(F)F)cc32)CCN1 (stereo not given)	> 51	2.7	IC50 [2]: 7.5 nM
–	–	CN1CCN(C2CC(c3ccc(F)cc3)c3ccc(Br)cc32)CC1(C)C (stereo not given)	9.4	1.5	–
86	210	COc1ccc2c(c1)C(N1CCN(CCO)CC1)CC2c1ccc(F)cc1 (stereo not given)	–	–	–
–	–	CN1CCN(C2CC(c3cccc(F)c3)c3ccc(Cl)cc32)CC1(C)C (stereo not given)	> 33	> 33	–
21	1.1	CC1(C)CN(C2CC(c3ccc(F)cc3)c3ccc(Cl)cc32)CCN1CCCO (stereo not given)	< 17	–	–
8.1	17	CN1CCN(C2CC(c3ccc(F)cc3)c3ccc(C(F)(F)F)cc32)CC1 (stereo not given)	–	–	–
–	–	CCC1(CC)CN(C2CC(c3ccc(F)cc3)c3ccc(Cl)cc32)CCN1C (stereo not given)	> 20	> 81	–
23	51	Cc1ccc2c(c1)C(N1CCN(CCO)CC1)CC2c1ccc(F)cc1 (stereo not given)	–	–	–
120	13	CC1CN(C2CC(c3ccc(F)cc3)c3ccc(Cl)cc32)CC(C)N1C (stereo not given)	> 36	53	–
–	–	CN1CCN(C2CC(c3ccc(F)cc3)c3c(Cl)cccc32)CC1(C)C (stereo not given)	–	> 36	–
63	34	CN1CCN(C2CC(c3ccc(Cl)cc3)c3ccc(Cl)cc32)CC1(C)C (stereo not given)	–	> 69	IC50 [2]: 32 nM
42	690	CS(=O)(=O)c1ccc2c(c1)C(N1CCN(CCO)CC1)CC2c1ccc(F)cc1 (stereo not given)	–	–	–
–	–	Cc1ccc2c(c1)C(N1CCNC(C)(C)C1)CC2c1ccc(F)cc1 (stereo not given)	> 29	33	–
–	–	Cc1ccc2c(c1)C(N1CCN(C)C(C)(C)C1)CC2c1ccc(F)cc1 (stereo not given)	33	1.4	–

IC50 (D(2) dopamine receptor) [nM]	IC50 (D(1A) dopamine receptor) [nM]	SMILES	ED50 (Rattus norvegicus [1]; [6]) [µmol/kg]	ED50 (Mus musculus; Mus musculus, read-out: ED50) [µmol/kg]	further results
–	–	CN1CCN(C2CC(c3ccc(F)cc3)c3ccc(F)cc32)CC1 (stereo not given)	–	–	IC50 (Rattus norvegicus [3]): 610 nM and 3900 nM
–	–	Fc1ccc(C2CC(N3CCN4CCCCC4C3)c3cc(Cl)ccc32)cc1 (stereo not given)	4.1	14	–
13	39	CSc1ccc2c(c1)C(N1CCN(CCO)CC1)CC2c1ccc(F)cc1 (stereo not given)	–	–	–
41	19	CC1CN(C2CC(c3ccc(F)cc3)c3ccc(Cl)cc32)C(C)CN1C (stereo not given)	> 33	> 66	–
–	–	CN1CCN(C2CC(c3ccc(F)cc3)c3ccc(C(F)(F)F)cc32)CC1(C)C (stereo not given)	5.2	0.99	–
–	–	CN1CCN(C2CC(c3ccc(F)cc3)c3ccc(Cl)cc32)CC12CCC2 (stereo not given)	69	1	–
–	–	CC1CN(C2CC(c3ccc(F)cc3)c3ccc(Cl)cc32)CCN1C (stereo not given)	9.3	0.27	–
–	–	CN1CCN(C2CC(c3ccc(F)cc3)c3ccc(Cl)cc32)CC12CCCCC2 (stereo not given)	–	> 80	–
–	–	CN1CCN(C2CC(c3ccccc3)c3ccccc32)CC1(C)C (stereo not given)	> 36	> 36	–
–	130	OCCN1CCN(C2CC(c3ccc(F)cc3)c3cccc(Cl)c32)CC1 (stereo not given)	–	–	–
–	52	CC(C)N1CCN(C2CC(c3ccc(F)cc3)c3ccc(Cl)cc32)CC1(C)C (single isomer, unassigned; (+))	–	–	IC50 (Rattus norvegicus [3]): 2600 nM; IC50 (Rattus norvegicus [4]): 100 nM; IC50 (Rattus norvegicus [5]): 20 nM
–	51	OCCN1CCN(C2CC(c3ccc(F)cc3)c3ccc(Cl)cc32)CC12CCCC2 (single isomer, unassigned; (+))	–	–	IC50 (Rattus norvegicus [3]; Rattus norvegicus): 2400 nM; IC50 (Rattus norvegicus [4]; Rattus norvegicus): 440 nM; IC50 (Rattus norvegicus [5]; [7]): 120 nM
–	6.6	CN1CCN(C2CC(c3ccc(F)cc3)c3ccc(Cl)cc32)CC12CCCC2 (single isomer, unassigned; (+))	–	–	IC50 (Rattus norvegicus [3]; Rattus norvegicus): 1800 nM; IC50 (Rattus norvegicus [4]; Rattus norvegicus): 690 nM; IC50 (Rattus norvegicus [5]; [7]): 150 nM
–	0.66	CC(C)N1CCN(C2CC(c3ccc(F)cc3)c3ccc(Cl)cc32)CC1(C)C (single isomer, unassigned; (-))	–	–	IC50 (Rattus norvegicus [3]; Rattus norvegicus): 3500 nM; ED50 (Rattus norvegicus [1]): 7.1 µM/kg; IC50 (Rattus norvegicus [4]): 5600 nM; ED50 (Mus musculus): 0.76 µM/kg; IC50 (Rattus norvegicus [5]): 1300 nM
–	0.82	CC(C)N1CCN(C2CC(c3ccc(F)cc3)c3ccc(Cl)cc32)CC1(C)C (stereo in doubt; 29)	6.9	–	ED50 (Mus musculus): 1.6 µM/kg
–	0.85	CN1CCN(C2CC(c3ccc(F)cc3)c3ccc(Cl)cc32)CC12CCCC2 (stereo in doubt; 34)	42	1.7	–
13	1.9	OCCN1CCN(C2CC(c3ccc(F)cc3)c3ccc(Cl)cc32)CC12CCCC2 (stereo in doubt; 35)	–	–	ED50 (Rattus norvegicus [1]): 14 µM/kg; ED50 (Mus musculus): 1.6 µM/kg
–	–	CC1(C)CN(C2CC(c3ccsc3)c3ccc(Cl)cc32)CCN1 (stereo in doubt; 54)	–	–	ED50 (Rattus norvegicus [1]): >35 µM/kg; ED50 (Mus musculus): 6.5 µM/kg
–	0.96	CN1CCN(C2CC(c3ccc(F)cc3)c3ccc(Cl)cc32)CC12CCCC2 (stereo in doubt; (-)-34)	–	–	ED50 (Rattus norvegicus [1]): 31 µM/kg; ED50 (Mus musculus): 1.2 µM/kg
5	1	OCCN1CCN(C2CC(c3ccc(F)cc3)c3ccc(Cl)cc32)CC12CCCC2 (stereo in doubt; (-)-35)	–	–	ED50 (Rattus norvegicus [1]): 2.7 µM/kg; ED50 (Mus musculus): 0.49 µM/kg
–	–	CN1CCN(C2=Nc3cc(Cl)ccc3Nc3ccccc32)CC1 [CLOZAPINE]	> 120	98	–

SMILES	IC50 (D(2) dopamine receptor) [nM]	IC50 (D(1A) dopamine receptor) [nM]	ED50 (Rattus norvegicus [1]; [6]) [µmol/kg]	ED50 (Mus musculus; Mus musculus, read-out: ED50) [µmol/kg]	further results
OCCN1CCN(C2CC(c3ccc(F)cc3)c3ccc(C(F)(F)F)cc32)CC1 (stereo not given)	10	23	–	–	–
CC1(C)CN(C2CC(c3ccc(F)cc3)c3ccc(Cl)cc32)CCN1 (single isomer, unassigned; (+))	12000	1100	–	–	IC50 (Rattus norvegicus [3]): > 100 nM; IC50 (Rattus norvegicus [4]): 290 nM; IC50 (Rattus norvegicus [5]): 29 nM; IC50 [2]: 3600 nM
CN1CCN(C2CC(c3ccc(F)cc3)c3ccc(Cl)cc32)CC1(C)C (stereo in doubt; 28)	–	1.3	–	–	ED50 (Rattus norvegicus [1]): 25 µM/kg; ED50 (Mus musculus): 0.65 µM/kg; IC50 [2]: 2.1 nM
CN1CCN(C2CC(c3ccc(F)cc3)c3ccccc32)CC1(C)C (stereo in doubt; 39)	29	3	> 70	12	IC50 [2]: 5.1 nM
CN1CCN(C2CC(c3ccc(F)cc3)c3ccc(Cl)cc32)CC1(C)C (stereo in doubt; (+)-28)	–	620	–	–	IC50 (Rattus norvegicus [3]): > 1000 nM; IC50 (Rattus norvegicus [4]): 68 nM; IC50 (Rattus norvegicus [5]): 16 nM
CN1CCN(C2CC(c3ccc(F)cc3)c3ccc(Cl)cc32)CC1(C)C (stereo in doubt; (-)-28)	–	0.68	–	0.48	IC50 (Rattus norvegicus [3]): 7200 nM; ED50 (Rattus norvegicus [1]): 9.8 µM/kg; IC50 (Rattus norvegicus [4]): 6500 nM; IC50 (Rattus norvegicus [5]): 3200 nM; IC50 [2]: 1.1 nM
